Laboratory results taken from ChEMBL document CHEMBL3232883, “Triaryl-substituted Schiff bases are high-affinity subtype-selective ligands for the estrogen receptor” (J Med Chem, 2014).
Active and inactive are the calls of the source. The calls are words filed in the database; no cut-off is given here.

How the values were obtained:
[1] = biological target: T1, Estrogen receptor (Homo sapiens) (UniProt P03372); assay: Displacement of [3H]-estradiol from human full-length ERalpha after 18 to 24 hrs by competitive radiometric binding assay relative to estradiol
T1 sequence (whole entry): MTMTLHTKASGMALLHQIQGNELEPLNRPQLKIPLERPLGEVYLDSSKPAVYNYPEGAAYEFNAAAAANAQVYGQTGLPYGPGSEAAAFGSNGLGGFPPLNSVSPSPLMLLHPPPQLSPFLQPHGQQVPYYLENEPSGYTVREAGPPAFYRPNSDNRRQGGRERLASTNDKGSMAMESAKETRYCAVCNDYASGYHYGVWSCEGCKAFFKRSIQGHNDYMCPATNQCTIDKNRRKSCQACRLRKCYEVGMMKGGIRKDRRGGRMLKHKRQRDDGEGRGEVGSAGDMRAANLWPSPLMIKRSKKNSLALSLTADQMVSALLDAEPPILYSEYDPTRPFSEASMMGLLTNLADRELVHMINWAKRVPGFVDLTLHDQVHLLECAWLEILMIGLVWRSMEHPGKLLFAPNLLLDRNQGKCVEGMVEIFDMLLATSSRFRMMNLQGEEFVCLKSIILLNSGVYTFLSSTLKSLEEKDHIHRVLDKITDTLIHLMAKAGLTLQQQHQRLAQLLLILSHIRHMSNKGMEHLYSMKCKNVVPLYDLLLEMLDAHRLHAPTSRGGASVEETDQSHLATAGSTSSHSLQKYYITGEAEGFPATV

[2] = biological target: T2, Estrogen receptor beta (Homo sapiens, UniProt Q92731); assay: Displacement of [3H]-estradiol from human full-length ERbeta after 18 to 24 hrs by competitive radiometric binding assay relative to estradiol
T2 sequence (Q92731 whole entry): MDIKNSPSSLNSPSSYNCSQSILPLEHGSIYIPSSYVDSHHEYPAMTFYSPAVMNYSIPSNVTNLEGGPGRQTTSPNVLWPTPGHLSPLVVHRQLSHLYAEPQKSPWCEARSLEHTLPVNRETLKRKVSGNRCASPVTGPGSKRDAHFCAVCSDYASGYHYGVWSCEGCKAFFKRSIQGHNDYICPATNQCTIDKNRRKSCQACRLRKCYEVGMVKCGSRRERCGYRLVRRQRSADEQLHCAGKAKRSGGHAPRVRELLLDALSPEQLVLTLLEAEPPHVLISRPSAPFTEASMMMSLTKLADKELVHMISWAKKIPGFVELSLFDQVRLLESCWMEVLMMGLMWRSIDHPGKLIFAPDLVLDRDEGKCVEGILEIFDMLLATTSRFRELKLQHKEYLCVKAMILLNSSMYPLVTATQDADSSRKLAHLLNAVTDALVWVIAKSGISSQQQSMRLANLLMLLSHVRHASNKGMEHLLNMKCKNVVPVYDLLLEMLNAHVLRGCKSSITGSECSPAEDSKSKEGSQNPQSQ

[3] = biological target: T1, Estrogen receptor (Homo sapiens); assay: Antagonist activity at ERalpha (unknown origin) expressed in human HepG2 cells assessed as inhibition of transcriptional activation after 24 hrs by ERE-luciferase reporter gene assay relative to 17beta-estradiol; type: cell-based
Outline: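 Antagonist mode used HepG2 cells cotransfected with a 3×ERE-luciferase reporter plus an ERα expression vector and steroid-deprived in phenol red-free medium with 10% charcoal-dextran-stripped FBS. Cells received 10 nM estradiol together with increasing compound concentrations across a 10 μM to 100 pM dose curve. Luciferase was measured after 24 h and normalized to DMSO (0%) and the top of the E2 curve (100%).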

[4] = biological target: T2, Estrogen receptor beta; assay: Antagonist activity at ERbeta (unknown origin) expressed in human HepG2 cells assessed as inhibition of 17beta-estradiol-induced transcriptional activation after 24 hrs by ERE-luciferase reporter gene assay; type: cell-based
Outline: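 ERβ-transfected, steroid-deprived HepG2 cells carrying a 3×ERE-luciferase reporter were co-treated with 10 nM estradiol and test ligand over a range of 10 μM to 100 pM. Luciferase was read after 24 h, with each plate normalized to DMSO (0%) and the maximal E2 response (100%). IC50 and % efficacy were derived from the dose curves.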

[5] = test system: HepG2; assay: Agonist activity at ERalpha (unknown origin) harboring N-terminal AF1 domain deleted mutant expressed in human HepG2 cells assessed as transcriptional activation after 24 hrs by ERE-luciferase reporter gene assay; type: cell-based
[6] = biological target: T2, Estrogen receptor beta; assay: Agonist activity at ERbeta (unknown origin) expressed in human HepG2 cells assessed as transcriptional activation after 24 hrs by ERE-luciferase reporter gene assay relative to 17beta-estradiol; type: cell-based
Outline: (§1)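 HepG2 cells were cotransfected with a 3×ERE-luciferase reporter (10 μg) plus an ERα or ERβ expression vector (1.6 μg) per 10 cm dish. The next day they were replated at 20 000 cells/well in phenol red-free medium with 10% charcoal-dextran-stripped FBS and held overnight. Cells were then dosed over a 12-point range of 10 μM to 100 pM. Luciferase was read after 24 h, with DMSO set as 0% and the top of the E2 curve as 100%.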

[7] = biological target: T1, Estrogen receptor (Homo sapiens); assay: Agonist activity at ERalpha (unknown origin) expressed in human HepG2 cells assessed as transcriptional activation after 24 hrs by ERE-luciferase reporter gene assay relative to 17beta-estradiol; type: cell-based; outline: as §1
[8] = species: Homo sapiens; assay: Selectivity ratio of RBA for human full length ERbeta to RBA for human full-length ERalpha
[9] = biological target: T3, Estrogen receptor (Homo sapiens, UniProt P03372); assay: Agonist activity at ERalpha (unknown origin) expressed in human HepG2 cells assessed as transcriptional activation after 24 hrs by ERE-luciferase reporter gene assay; type: cell-based
T3 sequence (P03372 whole entry): T1 sequence (whole entry)
Outline: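 HepG2 cells were grown in DMEM with 10% FBS and transfected with a 3×ERE-luciferase reporter plus an ERα or ERβ expression vector. The next day cells were moved to phenol red-free medium with 10% charcoal-dextran-stripped FBS, plated at 20 000 cells/well and left overnight. Ligand was then added as a 12-point dose curve from 10 μM to 100 pM. Luciferase was read after 24 h, normalized to DMSO as 0% and the top of the E2 curve as 100%.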

## Oc1ccc(/N=C/c2ccccc2O)cc1
[1]
  RBA: < 3%
[2]
  RBA: < 3%

## Oc1ccc(C(=Nc2ccc(F)cc2)c2ccc(O)cc2)cc1
[3]
  Efficacy: 113%
[4]
  IC50: 7 nM
[1]
  RBA: 19.7%
[2]
  RBA: 45.6%
[5]
  Activity: inactive
[6]
  Efficacy: 10%
[7]
  Efficacy: 114%
[8]
  Selectivity ratio: 2.3
[9]
  EC50: 2 nM

## Oc1ccc(C(=Nc2ccccc2Cl)c2ccc(O)cc2)cc1
[3]
  Efficacy: 83%
[4]
  IC50: 19 nM
[1]
  RBA: 62.8%
[2]
  RBA: 97%
[5]
  Activity: inactive
[6]
  Efficacy: 37%
[7]
  Efficacy: 104%
[8]
  Selectivity ratio: 1.5
[9]
  EC50: 1 nM

## Cc1ccccc1N=C(c1ccc(O)cc1)c1ccc(O)cc1
[3]
  Efficacy: 149%
[4]
  IC50: 6 nM
[1]
  RBA: 40.6%
[2]
  RBA: 116%
[5]
  Activity: inactive
[6]
  Efficacy: 8%
[7]
  Efficacy: 103%
[8]
  Selectivity ratio: 2.8
[9]
  EC50: 7 nM

## Cc1ccc(N=C(c2ccc(O)cc2)c2ccc(O)cc2)cc1
[4]
  IC50: 45 nM
[1]
  RBA: 10%
[2]
  RBA: 20.1%
[5]
  Activity: inactive
[6]
  Efficacy: 7%
[8]
  Selectivity ratio: 2

## C/C(=N\c1ccc(O)cc1)c1ccc(O)cc1
[1]
  RBA: < 3%
[2]
  RBA: < 3%

## Oc1ccc(C(=Nc2cccc(C(F)(F)F)c2)c2ccc(O)cc2)cc1
[3]
  Efficacy: 104%
[4]
  IC50: 24 nM
[1]
  RBA: 33.4%
[2]
  RBA: 139%
[5]
  Activity: inactive
[6]
  Efficacy: 3%
[7]
  Efficacy: 89%
[8]
  Selectivity ratio: 4.2
[9]
  EC50: 23 nM

## COc1ccc(/C(=N\c2ccc(O)cc2)c2ccc(O)cc2O)cc1
[1]
  RBA: 11.9%
[2]
  RBA: 39.2%
[8]
  Selectivity ratio: 3.2

## Oc1ccc(/C(=N\c2ccc(F)cc2)c2ccc(O)cc2O)cc1
[3]
  Efficacy: 124%
[4]
  IC50: 139 nM
[1]
  RBA: 21.1%
[2]
  RBA: 27.7%
[5]
  Activity: inactive
[6]
  Efficacy: 23%
[7]
  Efficacy: 108%
[8]
  Selectivity ratio: 1.3
[9]
  EC50: 10 nM

## Oc1ccc(/N=C(\c2ccc(O)cc2)c2ccc(O)cc2O)cc1
[3]
  Efficacy: 108%
[4]
  IC50: 417 nM
[1]
  RBA: 2.25%
[2]
  RBA: 1.23%
[5]
  Activity: inactive
[6]
  Efficacy: 51%
[7]
  Efficacy: 97%
[8]
  Selectivity ratio: 0.5
[9]
  EC50: 7 nM

## COc1ccc(N=C(c2ccc(O)cc2)c2ccc(O)cc2)cc1
[1]
  RBA: 4.41%
[2]
  RBA: 3.98%
[8]
  Selectivity ratio: 0.9

## Oc1ccc(/C(=N\c2cccc(C(F)(F)F)c2)c2ccc(O)cc2O)cc1
[3]
  Efficacy: 95%
[4]
  IC50: 28 nM
[1]
  RBA: 28.2%
[2]
  RBA: 72.1%
[5]
  Activity: inactive
[6]
  Efficacy: 11%
[7]
  Efficacy: 100%
[8]
  Selectivity ratio: 2.6
[9]
  EC50: 57 nM

## Cc1cccc(N=C(c2ccc(O)cc2)c2ccc(O)cc2)c1
[3]
  Efficacy: 93%
[4]
  IC50: 41 nM
[1]
  RBA: 13.2%
[2]
  RBA: 69.2%
[5]
  Activity: inactive
[6]
  Efficacy: 13%
[7]
  Efficacy: 109%
[8]
  Selectivity ratio: 5.2
[9]
  EC50: 5 nM

## Oc1ccc(C(=Nc2ccc(Cl)cc2)c2ccc(O)cc2)cc1
[3]
  Efficacy: 138%
[4]
  IC50: 9 nM
[1]
  RBA: 49.2%
[2]
  RBA: 127%
[5]
  Activity: inactive
[6]
  Efficacy: 9%
[7]
  Efficacy: 114%
[8]
  Selectivity ratio: 2.6
[9]
  EC50: 2 nM

## COc1ccc(/N=C(\c2ccccc2)c2ccc(O)cc2O)cc1
[1]
  RBA: 11.3%
[2]
  RBA: 5.55%
[8]
  Selectivity ratio: 0.49

## Cc1cccc(C)c1N=C(c1ccc(O)cc1)c1ccc(O)cc1
[1]
  RBA: 1.56%
[2]
  RBA: 2.91%
[8]
  Selectivity ratio: 1.9

## Cc1cccc(/N=C(\c2ccc(O)cc2)c2ccc(O)cc2O)c1
[3]
  Efficacy: 101%
[4]
  IC50: 51 nM
[1]
  RBA: 15.3%
[2]
  RBA: 38.1%
[5]
  Activity: inactive
[6]
  Efficacy: 9%
[7]
  Efficacy: 95%
[8]
  Selectivity ratio: 2.5
[9]
  EC50: 14 nM

## Oc1ccc(C(=Nc2ccccc2)c2ccc(O)cc2)cc1
[3]
  Efficacy: 126%
[4]
  IC50: 13 nM
[1]
  RBA: 14.1%
[2]
  RBA: 31.5%
[6]
  Efficacy: 34%
[7]
  Efficacy: 110%
[8]
  Selectivity ratio: 2.2
[9]
  EC50: 3 nM

## Oc1ccc(/C(=N\c2cccc(Cl)c2)c2ccc(O)cc2O)cc1
[3]
  Efficacy: 118%
[4]
  IC50: 67 nM
[1]
  RBA: 37.6%
[2]
  RBA: 61.6%
[5]
  Activity: inactive
[6]
  Efficacy: 15%
[7]
  Efficacy: 117%
[8]
  Selectivity ratio: 1.6
[9]
  EC50: 15 nM

## Oc1ccc(C(=Nc2ccc(Br)cc2)c2ccc(O)cc2)cc1
[3]
  Efficacy: 128%
[4]
  IC50: 6 nM
[1]
  RBA: 41.5%
[2]
  RBA: 94.1%
[5]
  Activity: inactive
[6]
  Efficacy: 11%
[7]
  Efficacy: 105%
[8]
  Selectivity ratio: 2.3
[9]
  EC50: 1 nM

## Oc1ccc(/C(=N\c2ccccc2Cl)c2ccc(O)cc2O)cc1
[3]
  Efficacy: 136%
[4]
  IC50: 6 nM
[1]
  RBA: 96.7%
[2]
  RBA: 77.9%
[5]
  Activity: inactive
[6]
  Efficacy: 54%
[7]
  Efficacy: 113%
[8]
  Selectivity ratio: 0.8
[9]
  EC50: 0.1 nM
